Here are results for three molecules from ChEMBL document CHEMBL4118021, “Studies of TAK1-centered polypharmacology with novel covalent TAK1 inhibitors” (Bioorg Med Chem, 2017).

Assay [1] addresses Tight junction protein 1 (Homo sapiens) (UniProt Q07157). Description: Binding affinity to TJP1 in human NCI-H358 cells at 1 uM by mass spectrometry based pull down assay. The format is cell-based.
Assay [2] has as its target Replication factor C subunit 5 (Homo sapiens) (UniProt P40937). Description: Binding affinity to RFC5 in human NCI-H358 cells at 1 uM by mass spectrometry based pull down assay. In kind it is cell-based.
For assay [3], the target named is StAR-related lipid transfer protein 7, mitochondrial (Homo sapiens) (UniProt Q9NQZ5). Description: Binding affinity to STARD7 in human NCI-H23 cells at 1 uM by mass spectrometry based pull down assay. In kind it is cell-based.
For assay [4], the target named is Kelch-like ECH-associated protein 1 (Homo sapiens) (UniProt Q14145). Description: Binding affinity to KEAP1 in human NCI-H23 cells at 1 uM by mass spectrometry based pull down assay. The format is cell-based.
For assay [5], the target named is WD repeat and HMG-box DNA-binding protein 1 (Homo sapiens) (UniProt O75717). The assay is described as follows: Binding affinity to WDHD1 in human NCI-H358 cells at 1 uM by mass spectrometry based pull down assay. In kind it is cell-based.
In assay [6] the target is 14-3-3 protein epsilon (Homo sapiens) (UniProt P62258). The assay is described as follows: Binding affinity to YWHAE in human NCI-H23 cells at 1 uM by mass spectrometry based pull down assay. The format is cell-based.
The target of assay [7] is Fructose-2,6-bisphosphatase TIGAR (Homo sapiens) (UniProt Q9NQ88). Description: Binding affinity to TIGAR in human NCI-H23 cells at 1 uM by mass spectrometry based pull down assay. The format is cell-based.
In assay [8] the target is T1, 80S Ribosome (Homo sapiens) (UniProt P08865+P42677+P62753+P15880+P23396+P61247+P62701+P22090+P46782+P62081+P62241+P46781+P46783+P62280+P25398+P62277+P62263+P62841+P62244+P62249+P08708+P62269+P39019+P60866+P63220+P62266+P62847+P62851+P62854+P62979+P62857+P62273+P62861+P39023+P36578+P46777+Q02878+P18124+P62424+P62917+P32969+P27635+P62906+P62913+P30050+P26373+P40429+P50914+P61313+P18621+Q07020+Q02543+P84098+P46778+P35268+P62829+P62750+P83731+P61254+P61353+P46776+P46779+P47914+P62888+P62899+P62910+P49207+P42766+P18077+Q9Y3U8+P83881+P61927+P61513+P63173+P62891+P62945+P05388+P05386). Description: Binding affinity to RPS5 in human NCI-H358 cells at 1 uM by mass spectrometry based pull down assay. In kind it is cell-based.

Assay [9] has as its target Cysteine and glycine-rich protein 1 (Homo sapiens) (UniProt P21291). The assay is described as follows: Binding affinity to CSRP1 in human NCI-H23 cells at 1 uM by mass spectrometry based pull down assay. In kind it is cell-based.
For assay [10], the target named is WD repeat and HMG-box DNA-binding protein 1 (Homo sapiens) (UniProt O75717). Description: Binding affinity to WDHD1 in human NCI-H23 cells at 1 uM by mass spectrometry based pull down assay. The format is cell-based.
Assay [11] has as its target Kinesin-like protein KIF15 (Homo sapiens) (UniProt Q9NS87). The assay is described as follows: Binding affinity to KIF15 in human NCI-H358 cells at 1 uM by mass spectrometry based pull down assay. The format is cell-based.
In assay [12] the target is U5 small nuclear ribonucleoprotein 200 kDa helicase (Homo sapiens) (UniProt O75643). Description: Binding affinity to SNRNP200 in human NCI-H23 cells at 1 uM by mass spectrometry based pull down assay. The format is cell-based.
Assay [13] deals with MOB kinase activator 1B (Homo sapiens) (UniProt Q7L9L4). Description: Binding affinity to MOB1B in human NCI-H23 cells at 1 uM by mass spectrometry based pull down assay. In kind it is cell-based.
For assay [14], the target named is Thioredoxin-related transmembrane protein 1 (Homo sapiens) (UniProt Q9H3N1). Description: Binding affinity to TMX1 in human NCI-H23 cells at 1 uM by mass spectrometry based pull down assay. In kind it is cell-based.
The target of assay [15] is Thioredoxin-like protein 1 (Homo sapiens) (UniProt O43396). The assay is described as follows: Binding affinity to TXNL1 in human NCI-H23 cells at 1 uM by mass spectrometry based pull down assay. The format is cell-based.
Assay [16] concerns the target T1, 80S Ribosome (Homo sapiens). The assay is described as follows: Binding affinity to RPS12 in human NCI-H358 cells at 1 uM by mass spectrometry based pull down assay. The format is cell-based.
In the next assay the test system is NCI-H358. The assay is described as follows: Binding affinity to PSMA7 in human NCI-H358 cells at 1 uM by mass spectrometry based pull down assay. The format is cell-based.
Assay [17] addresses Phosphatidylinositol 3-kinase catalytic subunit type 3 (Homo sapiens) (UniProt Q8NEB9). The assay is described as follows: Binding affinity to PIK3C3 in human NCI-H23 cells at 1 uM by mass spectrometry based pull down assay. The format is cell-based.
For assay [18], the target named is Clathrin light chain A (Homo sapiens) (UniProt P09496). The assay is described as follows: Binding affinity to CLTA in human NCI-H358 cells at 1 uM by mass spectrometry based pull down assay. The format is cell-based.
In assay [19] the target is Mitotic interactor and substrate of PLK1 (Homo sapiens) (UniProt Q8IVT2). Description: Binding affinity to MISP in human NCI-H358 cells at 1 uM by mass spectrometry based pull down assay. The format is cell-based.
The target of assay [20] is Activin receptor type-1 (Homo sapiens) (UniProt Q04771). The assay is described as follows: Inhibition of human ACVR1 (188 to 509 residues) expressed in bacterial expression system assessed as enzyme activity at 10 uM by KINOMEScan assay relative to control. Also noted: scale not given: the % may be the effect or the level left. An outline of the steps: (§1)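 In vitro ATP-site competition binding assay (KinomeScan) across a panel of 456 kinases. Compound was tested at 1 and 10 μM. The read-out is the binding inhibition score relative to control.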

Assay [21] deals with Cyclin-dependent kinase-like 2 (Homo sapiens) (UniProt Q92772). The assay is described as follows: Inhibition of human CDKL2 (1 to 327 residues) expressed in bacterial expression system assessed as enzyme activity at 1 uM by KINOMEScan assay relative to control. On the set-up: scale not given: the % may be the effect or the level left. An outline of the steps:
as §1

In assay [22] the target is Receptor-type tyrosine-protein kinase FLT3 (Homo sapiens, UniProt P36888). The assay is described as follows: Inhibition of FLT3 (unknown origin).

Activity calls are given as the source filed them. No cut-off for these calls is given here.

WD repeat and HMG-box DNA-binding protein 1 (Homo sapiens), sequence (O75717 whole entry): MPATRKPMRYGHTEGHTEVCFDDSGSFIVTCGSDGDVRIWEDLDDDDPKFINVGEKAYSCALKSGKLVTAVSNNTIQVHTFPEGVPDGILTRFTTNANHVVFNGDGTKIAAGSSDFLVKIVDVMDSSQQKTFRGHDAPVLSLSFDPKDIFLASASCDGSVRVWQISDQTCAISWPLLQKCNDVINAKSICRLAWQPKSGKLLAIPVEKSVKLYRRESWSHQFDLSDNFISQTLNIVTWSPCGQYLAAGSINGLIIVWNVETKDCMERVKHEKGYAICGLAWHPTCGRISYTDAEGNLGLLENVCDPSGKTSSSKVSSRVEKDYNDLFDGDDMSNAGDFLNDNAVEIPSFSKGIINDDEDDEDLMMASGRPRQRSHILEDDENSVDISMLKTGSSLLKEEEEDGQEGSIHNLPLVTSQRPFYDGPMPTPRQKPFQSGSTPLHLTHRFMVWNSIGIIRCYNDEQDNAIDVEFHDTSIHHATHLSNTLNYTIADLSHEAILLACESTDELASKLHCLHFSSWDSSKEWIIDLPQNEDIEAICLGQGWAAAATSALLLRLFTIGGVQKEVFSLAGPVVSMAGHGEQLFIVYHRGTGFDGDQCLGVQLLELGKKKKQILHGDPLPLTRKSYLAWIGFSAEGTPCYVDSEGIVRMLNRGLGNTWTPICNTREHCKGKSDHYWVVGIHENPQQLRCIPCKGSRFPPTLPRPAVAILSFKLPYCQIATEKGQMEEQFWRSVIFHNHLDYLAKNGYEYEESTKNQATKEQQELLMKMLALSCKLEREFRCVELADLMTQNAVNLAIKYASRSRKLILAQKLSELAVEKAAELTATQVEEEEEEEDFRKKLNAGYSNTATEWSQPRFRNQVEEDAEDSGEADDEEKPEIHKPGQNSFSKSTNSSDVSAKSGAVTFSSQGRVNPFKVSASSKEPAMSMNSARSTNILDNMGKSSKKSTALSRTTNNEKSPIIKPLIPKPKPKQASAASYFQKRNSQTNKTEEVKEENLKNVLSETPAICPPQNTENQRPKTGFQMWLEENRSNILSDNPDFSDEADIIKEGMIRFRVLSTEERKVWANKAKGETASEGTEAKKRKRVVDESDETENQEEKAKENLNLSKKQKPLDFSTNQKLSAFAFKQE
Mitotic interactor and substrate of PLK1 (Homo sapiens), sequence (Q8IVT2 whole entry, the tested form may be a part): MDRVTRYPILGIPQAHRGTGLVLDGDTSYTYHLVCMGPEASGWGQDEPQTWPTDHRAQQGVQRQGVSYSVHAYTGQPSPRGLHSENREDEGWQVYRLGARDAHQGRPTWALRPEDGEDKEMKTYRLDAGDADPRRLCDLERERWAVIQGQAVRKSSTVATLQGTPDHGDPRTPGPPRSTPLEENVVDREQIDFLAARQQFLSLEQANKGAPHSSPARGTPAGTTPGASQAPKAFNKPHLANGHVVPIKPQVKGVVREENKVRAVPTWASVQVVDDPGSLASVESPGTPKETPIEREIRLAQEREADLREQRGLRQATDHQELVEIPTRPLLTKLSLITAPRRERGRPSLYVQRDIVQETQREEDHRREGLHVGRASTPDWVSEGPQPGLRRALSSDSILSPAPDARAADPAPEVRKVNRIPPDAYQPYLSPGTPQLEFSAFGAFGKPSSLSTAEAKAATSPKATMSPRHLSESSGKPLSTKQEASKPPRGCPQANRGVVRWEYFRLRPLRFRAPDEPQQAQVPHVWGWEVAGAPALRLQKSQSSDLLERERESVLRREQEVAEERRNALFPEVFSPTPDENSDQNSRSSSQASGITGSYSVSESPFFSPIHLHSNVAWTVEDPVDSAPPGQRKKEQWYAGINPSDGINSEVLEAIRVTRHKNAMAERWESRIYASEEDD
U5 small nuclear ribonucleoprotein 200 kDa helicase (Homo sapiens), sequence (O75643 whole entry): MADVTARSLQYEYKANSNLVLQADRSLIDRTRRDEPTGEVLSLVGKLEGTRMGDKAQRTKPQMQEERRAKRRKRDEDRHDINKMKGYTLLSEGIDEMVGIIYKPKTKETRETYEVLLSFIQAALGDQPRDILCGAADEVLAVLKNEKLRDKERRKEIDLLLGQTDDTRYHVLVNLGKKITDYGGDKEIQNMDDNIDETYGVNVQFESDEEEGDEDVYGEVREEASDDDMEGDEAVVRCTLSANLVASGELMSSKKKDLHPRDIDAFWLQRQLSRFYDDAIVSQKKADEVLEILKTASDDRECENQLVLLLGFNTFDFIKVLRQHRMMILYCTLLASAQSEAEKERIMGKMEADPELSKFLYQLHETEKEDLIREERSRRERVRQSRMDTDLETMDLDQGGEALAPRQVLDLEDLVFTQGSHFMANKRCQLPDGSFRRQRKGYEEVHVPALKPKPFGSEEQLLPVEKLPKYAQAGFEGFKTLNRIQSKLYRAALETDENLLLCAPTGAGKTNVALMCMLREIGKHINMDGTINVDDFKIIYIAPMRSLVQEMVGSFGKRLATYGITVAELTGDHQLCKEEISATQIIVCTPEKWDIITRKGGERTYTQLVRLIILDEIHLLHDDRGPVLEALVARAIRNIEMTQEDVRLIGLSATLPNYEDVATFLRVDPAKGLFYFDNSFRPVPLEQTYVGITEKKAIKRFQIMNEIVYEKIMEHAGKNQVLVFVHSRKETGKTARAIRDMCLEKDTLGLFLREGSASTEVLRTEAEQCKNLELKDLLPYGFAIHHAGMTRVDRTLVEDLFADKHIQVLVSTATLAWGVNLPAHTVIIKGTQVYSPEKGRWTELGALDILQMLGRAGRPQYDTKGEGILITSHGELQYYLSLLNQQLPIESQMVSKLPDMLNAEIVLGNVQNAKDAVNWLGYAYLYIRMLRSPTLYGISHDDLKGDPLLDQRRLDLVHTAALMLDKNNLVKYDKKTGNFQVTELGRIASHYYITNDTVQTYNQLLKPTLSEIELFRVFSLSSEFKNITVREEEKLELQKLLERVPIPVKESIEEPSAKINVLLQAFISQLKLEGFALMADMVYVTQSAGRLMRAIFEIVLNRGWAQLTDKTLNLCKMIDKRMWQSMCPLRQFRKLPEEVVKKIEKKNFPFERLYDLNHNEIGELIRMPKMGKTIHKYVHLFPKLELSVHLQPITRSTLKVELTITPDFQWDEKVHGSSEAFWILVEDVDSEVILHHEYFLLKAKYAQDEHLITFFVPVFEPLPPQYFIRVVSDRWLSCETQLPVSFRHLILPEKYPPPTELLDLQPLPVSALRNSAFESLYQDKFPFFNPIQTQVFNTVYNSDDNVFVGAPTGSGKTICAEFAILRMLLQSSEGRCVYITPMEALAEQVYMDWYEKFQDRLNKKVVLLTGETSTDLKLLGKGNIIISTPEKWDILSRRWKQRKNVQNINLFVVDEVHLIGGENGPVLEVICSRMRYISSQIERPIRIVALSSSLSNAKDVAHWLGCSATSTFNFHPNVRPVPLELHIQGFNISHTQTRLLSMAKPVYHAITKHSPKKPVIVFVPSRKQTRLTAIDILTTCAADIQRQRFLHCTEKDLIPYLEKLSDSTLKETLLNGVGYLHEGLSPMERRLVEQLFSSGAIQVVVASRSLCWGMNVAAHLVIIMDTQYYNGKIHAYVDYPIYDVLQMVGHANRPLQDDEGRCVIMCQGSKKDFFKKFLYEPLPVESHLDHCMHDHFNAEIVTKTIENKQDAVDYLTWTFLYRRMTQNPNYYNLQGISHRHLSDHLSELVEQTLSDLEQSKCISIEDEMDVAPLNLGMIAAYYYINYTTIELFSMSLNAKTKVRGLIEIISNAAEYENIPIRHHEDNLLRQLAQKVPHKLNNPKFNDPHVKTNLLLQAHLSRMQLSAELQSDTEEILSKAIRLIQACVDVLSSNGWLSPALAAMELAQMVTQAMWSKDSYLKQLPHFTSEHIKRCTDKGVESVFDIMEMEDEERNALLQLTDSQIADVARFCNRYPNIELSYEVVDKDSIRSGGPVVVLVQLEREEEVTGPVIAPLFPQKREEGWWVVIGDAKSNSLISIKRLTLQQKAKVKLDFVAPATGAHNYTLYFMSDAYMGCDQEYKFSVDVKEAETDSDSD
StAR-related lipid transfer protein 7, mitochondrial (Homo sapiens), sequence (Q9NQZ5 whole entry): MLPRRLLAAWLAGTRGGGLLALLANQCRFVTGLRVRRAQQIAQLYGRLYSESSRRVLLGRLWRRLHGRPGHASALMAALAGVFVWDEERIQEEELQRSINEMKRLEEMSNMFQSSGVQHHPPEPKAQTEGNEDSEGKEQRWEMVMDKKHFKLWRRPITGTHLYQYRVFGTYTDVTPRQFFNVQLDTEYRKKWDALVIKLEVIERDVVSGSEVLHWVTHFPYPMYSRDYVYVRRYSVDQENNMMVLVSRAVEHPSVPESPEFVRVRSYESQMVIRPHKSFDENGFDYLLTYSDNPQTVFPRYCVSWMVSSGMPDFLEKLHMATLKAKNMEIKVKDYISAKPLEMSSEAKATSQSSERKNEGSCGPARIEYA
MOB kinase activator 1B (Homo sapiens), sequence (Q7L9L4 whole entry): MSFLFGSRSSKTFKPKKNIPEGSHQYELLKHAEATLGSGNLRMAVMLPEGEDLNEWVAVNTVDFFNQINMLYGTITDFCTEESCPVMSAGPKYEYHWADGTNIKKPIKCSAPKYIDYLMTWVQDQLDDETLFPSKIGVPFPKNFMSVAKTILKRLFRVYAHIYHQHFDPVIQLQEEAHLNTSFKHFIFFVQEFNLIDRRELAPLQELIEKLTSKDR
Activin receptor type-1 (Homo sapiens), sequence (Q04771 whole entry, the tested form may be a part): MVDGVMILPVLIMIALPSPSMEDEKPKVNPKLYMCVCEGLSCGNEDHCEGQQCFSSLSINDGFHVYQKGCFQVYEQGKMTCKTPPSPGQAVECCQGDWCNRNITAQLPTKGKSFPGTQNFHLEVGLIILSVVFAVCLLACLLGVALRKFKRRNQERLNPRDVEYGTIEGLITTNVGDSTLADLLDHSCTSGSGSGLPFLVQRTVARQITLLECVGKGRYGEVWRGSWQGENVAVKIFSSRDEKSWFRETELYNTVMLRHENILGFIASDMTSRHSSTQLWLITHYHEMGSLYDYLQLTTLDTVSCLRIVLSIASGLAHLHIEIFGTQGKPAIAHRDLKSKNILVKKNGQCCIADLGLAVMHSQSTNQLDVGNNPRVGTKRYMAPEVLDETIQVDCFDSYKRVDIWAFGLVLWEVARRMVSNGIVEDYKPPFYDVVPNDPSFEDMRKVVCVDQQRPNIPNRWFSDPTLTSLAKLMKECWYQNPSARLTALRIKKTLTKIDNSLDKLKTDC

`C=CC(=O)Nc1ccccc1Nc1nc(Nc2ccc(N3CCN(CCOCCOCCOCCNC(=O)CCCC[C@@H]4SC[C@@H]5NC(=O)N[C@@H]54)CC3)cc2)ncc1Cl`: the outcome in assay [1], in [2], in assay [3], in assay [4], in assay [5] and in assay [6] was Active. Besides, the outcome in [7], in [8], in assay [9], in [10], in [11] and in assay [12] was Active. In addition, the outcome (in [13]; in assay [14]; in [15]; in assay [16]; in the assay on NCI-H358; in [17]) was Active. For the same molecule, the result in [18] and in assay [19] was Active.

On to `COc1cc(O)c2c(c1)/C=C/C[C@H](O)[C@H](O)C(=O)/C=C\C[C@H](C)OC2=O`, for which the Activity in assay [20] was determined as 1.9%; in [21] it was 76%.

Take `C=CC(=O)Nc1ccccc1Oc1nc(Nc2cnn(CCOC)c2)ncc1Cl`: the IC50 (commonly the concentration needed to halve the response being measured) in assay [22] was 0.54 nM.
